# Compound activity as filed in PubChem.
# This is a sample that favours compounds with a hit; in the whole collection about 4.2% have one here.
# Cl transport mod = modulators of human KCC2 chloride dependent transport. Q9H2X9. KCC2 cells, thallium flux FluoZin-2 fluorescence. B-score of Tl+ flux slope (higher = more flux/activation; lower = inhibition) at 10 µM. 190,000 tested, 2.2% active. AID 1456;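 active = thallium flux slope and its plate-corrected score both differing from the plate sample mean at a set confidence after two filtering rounds, in either direction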;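 note: slope of fluorescence scaled to starting intensity during 10 to 20 s after thallium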
# Target sequence (Q9H2X9 whole entry, looked up): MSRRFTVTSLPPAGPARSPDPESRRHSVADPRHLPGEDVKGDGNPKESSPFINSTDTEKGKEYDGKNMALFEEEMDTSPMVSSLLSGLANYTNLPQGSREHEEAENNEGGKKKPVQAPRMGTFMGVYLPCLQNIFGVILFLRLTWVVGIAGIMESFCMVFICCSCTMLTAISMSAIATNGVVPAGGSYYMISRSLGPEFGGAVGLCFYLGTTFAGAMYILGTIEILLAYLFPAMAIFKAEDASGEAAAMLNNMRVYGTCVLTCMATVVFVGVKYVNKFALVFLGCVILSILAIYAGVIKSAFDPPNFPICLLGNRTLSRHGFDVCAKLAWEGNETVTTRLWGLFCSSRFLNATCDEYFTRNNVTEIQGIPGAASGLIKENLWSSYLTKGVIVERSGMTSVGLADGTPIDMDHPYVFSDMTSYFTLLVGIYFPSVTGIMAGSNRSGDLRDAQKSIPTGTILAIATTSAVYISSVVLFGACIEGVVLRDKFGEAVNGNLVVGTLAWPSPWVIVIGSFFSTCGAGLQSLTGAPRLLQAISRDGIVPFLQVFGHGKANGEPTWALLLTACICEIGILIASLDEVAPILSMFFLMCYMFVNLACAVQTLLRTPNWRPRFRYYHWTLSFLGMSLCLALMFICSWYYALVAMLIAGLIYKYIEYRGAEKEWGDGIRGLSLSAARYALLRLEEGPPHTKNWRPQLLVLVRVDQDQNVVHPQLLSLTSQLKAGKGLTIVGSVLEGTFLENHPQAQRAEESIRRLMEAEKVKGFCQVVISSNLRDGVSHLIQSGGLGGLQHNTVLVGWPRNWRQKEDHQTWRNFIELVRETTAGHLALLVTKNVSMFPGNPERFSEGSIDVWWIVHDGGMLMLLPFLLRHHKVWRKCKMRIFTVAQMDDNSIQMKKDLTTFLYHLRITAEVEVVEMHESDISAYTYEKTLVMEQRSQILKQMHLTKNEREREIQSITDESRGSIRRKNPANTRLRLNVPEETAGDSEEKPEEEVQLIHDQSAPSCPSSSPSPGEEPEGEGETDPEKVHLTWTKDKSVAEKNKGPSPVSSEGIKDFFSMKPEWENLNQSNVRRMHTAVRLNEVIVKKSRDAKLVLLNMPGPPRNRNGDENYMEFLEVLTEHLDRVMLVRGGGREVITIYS
# SKKanGAS inh = SKKanGAS growth inhibition | inhibition, % at 7.5 µM | S. pyogenes SKKanGAS, kanamycin growth, BacTiter-Glo, 6 h | 300,000 tested, 1.3% active;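 active = mean replicate score, as percent of positive control median, at least 50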;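 note: strain carries kanamycin resistance gene driven by streptokinase promoter and grows in 40 µg/ml kanamycin; loss of luminescence reflects streptokinase promoter inhibition or plain growth inhibition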
# Rad51 HR inh = blocks human Rad51 in homologous recombination | 200,000 tested, 0.085% active | Q06609 | AID 1385 | hRad51 DNA strand exchange, fluorescence dequenching | inhibition, % at 10 µM;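 active = inhibition above 40% at the single screening dose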
#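 material = hRad51 filaments on single-stranded DNA | reagent = Donor/quencher-labelled 47-bp dsDNA substrate | compound = 10 µM final, single point | schedule = strand-exchange reaction 15 min at room temperature | measured by = fluorescein emission 520 nm, excitation 485 nm | read-out basis = % inhibition versus plate control and blank means | benchmarks = plate controls and plate blanks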
# Insulin prom up = MIN6 insulin promoter up-regulation | MIN6 insulin promoter-GFP reporter, high-content imaging; active compounds read high | z-score at 5 µM | 190,000 tested, 0.3% active;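 active = z-score above 3 at 5 µM with at least 500 cells counted in the well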
# WT yeast gro inh = growth inhibition of WT yeast, mitochondrial fusion screen; mitochondrial fusion phenotypic screen, WT strain; inhibition, % at 10 µM; 190,000 tested, 2.1% active; AID 1362; in the data active = inhibition above about 58%; tested in S. cerevisiae
# Autophagy HCS = alters autophagy in cells | MEF GFP-LC3 puncta imaging; test concentration mostly 10 µM | calls only at 10 µM (by protocol) | 190,000 tested, 0.98% active | AID 463193;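 active = percentage of spot-positive cells more than 3 SD above its plate mean, without a fluorescence outlier flag or 80% toxicity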
# Hits are given with their value; i = inactive; ? = inconclusive; nt = no result given; + = active, no number.
SMILES,Cl transport mod,SKKanGAS inh,Rad51 HR inh,Insulin prom up,WT yeast gro inh,Autophagy HCS
Cc1cccc(C(=O)NC(=S)N2CCN(C)CC2)c1,i,i,i,nt,i,i
CCCOC(=O)c1ccc(Oc2c(-c3ccc(OC)cc3O)n[nH]c2C)cc1,i,61,i,i,i,i
COc1cc(OC)cc(C(=O)Nc2nc(-c3ccccc3)c(-c3ccccc3)o2)c1,10,90,i,i,i,i
CCOc1cc(NC(=O)C(C)C)c(OCC)cc1NC(=O)Nc1ccccc1,nt,i,nt,nt,nt,nt
CC(=O)Cc1nsc(NC(=O)c2cc(-c3ccc(Cl)c(Cl)c3)oc2C)n1,nt,i,i,i,i,i
Cc1c(-n2cc(C(=O)c3cc(Cl)ccc3O)cc(C#N)c2=O)c(=O)n(-c2ccccc2)n1C,i,i,i,i,i,i
CC1CCC(C(C)C)C(OCC(O)CNC(C)(C)C)C1 (centres undefined),i,i,i,i,i,i
COC(=O)[C@@]12CCCN1[C@H](c1ccc(-c3ccc(Cl)c(Cl)c3)cc1)[C@H]1C(=O)N(C)C(=O)[C@H]12,nt,i,nt,nt,nt,nt
Cc1cccc(C)c1NC(=S)Nc1ccc(Cl)c(Cl)c1,i,i,i,nt,80,i
S=C(Nc1cccnc1)N1CCN(c2ccccc2Cl)CC1,nt,i,nt,nt,nt,nt
Cn1nnnc1SCC(=O)Nc1nc(-c2ccccc2)c(-c2ccccc2)o1,i,59,i,i,i,i
O=C(N/C(=C\c1cccc([N+](=O)[O-])c1)C(=O)N(CCO)CCO)c1ccco1,nt,nt,i,i,i,i
CCn1c(SCC(=O)NC(=O)NCc2ccco2)nc2sc(C)c(C)c2c1=O,16,i,nt,nt,i,i
Cc1cc(C)c2sc(N(CCCN(C)C)C(=O)c3ccc(S(=O)(=O)N4CCc5ccccc5C4)cc3)nc2c1,nt,i,nt,nt,nt,nt
CCN(CCNC(=O)Nc1ccc(Cl)cc1)c1ccccc1,nt,i,i,i,i,+
COc1ccc(/C=C2\Sc3ccc(C(=O)N4CCc5ccccc5C4)cc3N(C)C2=O)cc1,i,103,i,i,i,i
Cc1cccc(NC(=O)CSc2nnc3ccc(-c4ccccn4)nn23)c1,nt,i,nt,nt,nt,nt
CCOc1cc(CNCCO)cc(Br)c1OCc1ccccc1Cl,i,i,i,i,98,i
CCN(CC)c1ccc2c(O)cc(=O)oc2c1,i,i,i,i,i,i
COc1ccc(C(=O)NCCCc2nc3ccccc3n2Cc2ccccc2C)cc1OC,i,i,i,i,i,+
S=C(NCCSCc1ccc(Cl)cc1Cl)Nc1ccccc1,i,56.3,i,i,79.8,i
Cc1[nH]nc2c1C(=O)CCC2,i,i,86,nt,i,i
Cc1ccc(-n2c(C3CC3c3ccc(Cl)cc3)n[nH]c2=S)cc1 (centres undefined),i,i,i,i,i,i
O=C(Nc1nc2cc3c(cc2s1)OCCO3)c1ccco1,nt,62,nt,nt,nt,nt
O=C(Nc1ncc(Cc2ccccc2Cl)s1)C1=NCCN1,i,i,i,i,73,i
SMILES,Cl transport mod,SKKanGAS inh,Rad51 HR inh,Insulin prom up,WT yeast gro inh,Autophagy HCS
Cc1cc(C)n(CCc2nc(-c3ccc(F)cc3)cs2)n1,i,i,i,i,i,i
CCOC(=O)/C(=N/Nc1ccccc1)c1csc(Nc2ccccc2)n1,nt,91.2,i,nt,i,i
CCCCCCCCCC[N+](C)(C)CC/C=C1/c2ccccc2Sc2ccc(Cl)cc21,nt,94.9,nt,nt,nt,nt
CS(=O)(=O)N(CC(=O)NC1CC2CCC1C2)c1ccc(Oc2ccccc2)cc1 (centres undefined),i,i,i,nt,i,i
c1ccc(CC2CCN(C(c3cccs3)c3nnnn3C3CCCC3)CC2)cc1 (centres undefined),nt,i,i,i,i,i
CCCOC(=O)CN1C(=O)c2ccccc2C1=O,nt,i,i,i,79,i
Fc1ccccc1SCc1nnc(-c2ccccc2Br)o1,i,i,i,i,i,i
COc1ccc(C(=O)NC(=S)NCCO)cc1Br,4.66,i,i,i,i,i
CN(CC(=O)NCCc1ccccc1)S(=O)(=O)c1cccc2nsnc12,i,i,nt,?,i,i
O=C(COc1ccc(F)cc1Cl)Nc1nc(-c2ccccn2)cs1,nt,110,nt,nt,nt,nt
COC(=O)c1sccc1NC(=S)N1CCN(C)CC1,i,i,i,i,i,i
CCOC(=O)c1c(C)[nH]c(C)c1C(=O)COC(=O)c1cc2ccccc2cc1O,i,i,i,i,74,i
Fc1ccc2nc(Nc3nc4cc5c(cc4s3)OCO5)sc2c1,i,60,i,nt,i,i
Cc1nn(-c2ccccc2)c(C)c1/C=N/NC(=O)CSc1nc2ccccc2c(=O)n1-c1ccc(Br)cc1,i,i,i,i,i,i
Cn1cc(/C=C2\SC(=O)N(c3ccc(O)cc3)C2=O)c2ccccc21,i,i,nt,i,nt,nt
COC(=O)C(C)N(C(=O)c1cccc2ccccc12)c1c(C)cccc1C (centres undefined),-3.7,i,i,i,i,i
Cc1cccc(C(=O)NC(C(=O)Nc2nc(-c3ccccn3)cs2)C(C)C)c1 (centres undefined),i,91,i,nt,72,i
COc1ccc(C(=O)OCC(=O)Nc2ccc([N+](=O)[O-])cc2OC)c(O)c1,i,i,i,i,i,+
O=c1c2ccccc2n(Cc2cccc(F)c2)c(=O)n1C1CCCC1,nt,i,i,i,76.3,i
Oc1c(Br)cc(Br)cc1/C=N/Nc1ccc(Cl)nn1,nt,84,nt,nt,nt,nt
O=C(Nc1ccccc1N1CCCCC1)c1ccccc1F,nt,i,i,i,81,i
COC(=O)Nc1ccc(S(=O)(=O)N2CCCC(C(=O)N3CCCCC3)C2)cc1 (centres undefined),i,i,i,i,i,i
Cc1nc(-c2ccccc2)sc1-c1ccn[nH]1,i,i,i,i,i,i
COc1ccccc1NC(=S)N(Cc1cccs1)C1CCCC1,i,i,i,i,74.9,i
C/C(=N\NC(=S)NCc1ccccc1)c1ccc2c(c1)OCCO2,i,i,i,i,i,i
SMILES,Cl transport mod,SKKanGAS inh,Rad51 HR inh,Insulin prom up,WT yeast gro inh,Autophagy HCS
CN(CC(=O)N1CCCC1)S(=O)(=O)c1ccc2ccccc2c1,i,i,i,i,i,i
NC(=S)N/N=C1/CCSc2ccc3ccccc3c21,4.35,i,nt,i,76.0,i
Cc1cc(-c2n[nH]c(=S)n2Cc2ccccc2)cs1,i,i,i,i,i,i
Cc1ccc(Cl)cc1NC(=O)c1cc2ccccc2cc1O,i,97,i,i,nt,nt
COc1cc(C(=O)N/N=C(\C)c2ccc3c(c2)OCO3)cc(OC)c1OC,nt,i,i,i,i,+
COC(=O)Cn1nc(-c2ccc(C)cc2)c2ccccc2c1=O,i,i,i,i,64.1,i
COCC1CCCCN1C(=O)c1cccc(OC2CCN(C(=O)C3CC3)CC2)c1 (centres undefined),nt,i,nt,nt,nt,nt
CC(C)C(C(=O)Nc1nccs1)c1ccc(Cl)cc1 (centres undefined),i,60.3,i,i,i,i
CCOC(=O)Cc1csc(NC(=O)c2cc(=O)c3ccccc3o2)n1,i,i,i,i,i,i
Fc1cccc(Cn2cc(C(=S)N3CCOCC3)c3ccccc32)c1,i,i,nt,i,i,i
COc1ccc(OC)c(C2=NS(=O)(=O)N(C)C(C(=O)NCc3ccco3)=C2)c1,nt,i,nt,nt,nt,nt
O=C(CSC1=NC(=O)C(c2ccccc2)C(=O)N1)Nc1cccc(Cl)c1 (centres undefined),nt,i,i,i,i,i
